No end group written: not given here.
Columns and labels:
WW2 domain of WWOX = assay: ITC binding of WW1 domain of WWOX to WW2 domain and vice versa; parameters: species or system human
WW1 domain of WWOX = target: T1, WW1 domain of WWOX (Homo sapiens, UniProt Q9NZC7); assay: ITC binding of ErbB4 PPXY peptides to WW1 domain of WWOX
T1 sequence (Q9NZC7 16-50 limits assumed): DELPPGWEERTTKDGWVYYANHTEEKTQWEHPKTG
Summary of the method: (§1)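 His-tagged human WWOX constructs: WW1 (residues 16–50), WW1–WW2 tandem (16–91), and WW2 (57–91) carrying Y85W. Expressed in E. coli BL21*(DE3) and purified by Ni-NTA then SEC. 12-mer ErbB4 peptides (4 mM in syringe) injected 25× into 40–60 μM protein at 25 °C. Buffer: 50mM sodium phosphate, 100mM NaCl, 1mM EDTA, 5mM β-mercaptoethanol, pH 7.0. Buffer-titration heats subtracted. One-site fit with stoichiometry fixed at 1 gives Kd and ΔH. At least 3 repeats, SD.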

[1] = target: T2, WW1–WW2 tandem module of WWOX (Homo sapiens, UniProt Q9NZC7); assay: ITC binding of ErbB4 PPXY peptides to WW1–WW2 tandem module of WWOX; details: Table 4, pH 7.0, 25°C, mean ± SD, at least three measurements
T2 sequence (Q9NZC7 16-91): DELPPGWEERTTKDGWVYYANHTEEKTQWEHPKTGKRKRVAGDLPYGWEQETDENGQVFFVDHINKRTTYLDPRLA
Summary of the method: as §1

WW2W domain of WWOX = WW2W domain of WWOX (Homo sapiens, UniProt Q9NZC7, Y85W); assay: ITC binding of ErbB4 PPXY peptides to WW2W; details: for ΔH: Table 3, pH 7.0, 25°C, mean ± SD, at least three measurements
Summary of the method: as §1

WW2W domain of WWOX, sequence (Q9NZC7 57-91 Y85W limits assumed): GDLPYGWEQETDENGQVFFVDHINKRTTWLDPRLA

For “WW1: WW1 domain (residues 16–50) of human WWOX, recombinant with N-terminal His-tag ({His‑tag}-DELPPGWEERTTKDGWVYYANHTEEKTQWEHPKTG)”, the “binding between the two WW domains” value (WW2 domain of WWOX) was “no observable binding”.
With H-TVLPPPPYRARN-OH [PY3_A+5] the “enthalpy released relative to the PY3_WT peptide” value (WW1 domain of WWOX; ΔH of mutant versus PY3_WT) was “more than −5 kcal/mol”.
H-GHSPPPAYTPMS-OH [ErbB4_PY2] was tested, and the ΔH [1] was -4.88 ± 0.28 kcal/mol, the “affinity of binding to WW1 domain (in words)” value (WW1 domain of WWOX) was “in the order of hundreds of micromolar” and the ΔH (WW2W domain of WWOX) was -8.08 ± 1.09 kcal/mol.
H-TVLPPPPYRHRN-OH [ErbB4_PY3] was tested, and the ΔH [1] was -5.00 ± 0.30 kcal/mol, the ΔH (WW2W domain of WWOX) was -4.15 ± 0.28 kcal/mol and the “affinity for WW2W domain relative to binding of WW1 domain” value (WW2W domain of WWOX; Tables 1 and 3 compared) was “more than two-fold stronger”.
For H-FNIPPPIYTSRA-OH [ErbB4_PY1], the ΔH [1] was -7.25 ± 0.88 kcal/mol, the “affinity of binding to WW1 domain (in words)” value (WW1 domain of WWOX) was “in the order of hundreds of micromolar” and the ΔH (WW2W domain of WWOX) was -4.74 ± 0.52 kcal/mol.

From paper PMC3906126 (Biochemistry, 2013)
